In ChEMBL document CHEMBL4130549, “Synthesis and bioactivities study of new antibacterial peptide mimics: The dialkyl cationic amphiphiles” (Eur J Med Chem, 2018):
Calls of active or inactive are those of the source. No cut-off for these calls is given here.

Assays:
Enterococcus faecalis = assay: Antibacterial activity against Enterococcus faecalis after 16 to 20 hrs by broth microdilution method; type: functional
Procedure, shortened: (§1)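 Broth microdilution per CLSI in cation-adjusted Mueller-Hinton broth; 4-6 h cultures (~10⁸ CFU/mL) diluted to ~10⁶ CFU/mL and mixed 1:1 with twofold dilutions of water-dissolved compound (256 to 0.5 µg/mL). Incubated 16-20 h at 37 °C; MIC read visually. Each concentration run in duplicate, whole experiment repeated at least twice. MRSA, KPC and NDM-1 strains were clinical isolates.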

Staphylococcus aureus [1] = assay: Antibacterial activity against methicillin-resistant Staphylococcus aureus after 16 to 20 hrs by broth microdilution method; type: functional
Procedure, shortened: (§2)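 CLSI broth microdilution in cation-adjusted Mueller-Hinton broth. A 4-6 h culture was diluted to about 10⁶ CFU/mL and mixed 1:1 with twofold compound dilutions (256–0.5 µg/mL before mixing) prepared from aqueous stocks. Plates were incubated at 37 °C for 16-20 h. Each concentration was tested in duplicate, and the experiment was repeated at least twice.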

Enterobacteriaceae [2] = assay: Antibacterial activity against NDM-1-producing Enterobacteriaceae after 16 to 20 hrs by broth microdilution method; type: functional; procedure, shortened: as §1
Staphylococcus aureus [3] = assay: Antibacterial activity against methicillin-resistant Staphylococcus aureus isolate M1 after 16 to 20 hrs by broth microdilution method; type: functional; procedure, shortened: as §2
Staphylococcus aureus [4] = assay: Antibacterial activity against methicillin-resistant Staphylococcus aureus isolate M3 after 16 to 20 hrs by broth microdilution method; type: functional; procedure, shortened: as §2
Staphylococcus aureus [5] = assay: Antibacterial activity against methicillin-resistant Staphylococcus aureus isolate M4 after 16 to 20 hrs by broth microdilution method; type: functional; procedure, shortened: as §2
Staphylococcus aureus [6] = assay: Antibacterial activity against methicillin-resistant Staphylococcus aureus isolate M5 after 16 to 20 hrs by broth microdilution method; type: functional; procedure, shortened: as §2
Staphylococcus aureus [7] = assay: Antibacterial activity against methicillin-resistant Staphylococcus aureus isolate M6 after 16 to 20 hrs by broth microdilution method; type: functional; procedure, shortened: as §2
Staphylococcus aureus [8] = assay: Antibacterial activity against methicillin-resistant Staphylococcus aureus isolate M7 after 16 to 20 hrs by broth microdilution method; type: functional; procedure, shortened: as §2
Staphylococcus aureus [9] = assay: Antibacterial activity against methicillin-resistant Staphylococcus aureus isolate M9 after 16 to 20 hrs by broth microdilution method; type: functional; procedure, shortened: as §2
Staphylococcus aureus [10] = assay: Antibacterial activity against methicillin-resistant Staphylococcus aureus isolate M10 after 16 to 20 hrs by broth microdilution method; type: functional; procedure, shortened: as §2
Klebsiella pneumoniae [11] = assay: Antibacterial activity against carbapenemase-producing Klebsiella pneumoniae isolate K1 after 16 to 20 hrs by broth microdilution method; type: functional; procedure, shortened: as §1
Klebsiella pneumoniae [12] = assay: Antibacterial activity against carbapenemase-producing Klebsiella pneumoniae isolate K3 after 16 to 20 hrs by broth microdilution method; type: functional; procedure, shortened: as §1
Klebsiella pneumoniae [13] = assay: Antibacterial activity against carbapenemase-producing Klebsiella pneumoniae isolate K4 after 16 to 20 hrs by broth microdilution method; type: functional; procedure, shortened: as §1
Klebsiella pneumoniae [14] = assay: Antibacterial activity against carbapenemase-producing Klebsiella pneumoniae isolate K5 after 16 to 20 hrs by broth microdilution method; type: functional; procedure, shortened: as §1
Klebsiella pneumoniae [15] = assay: Antibacterial activity against carbapenemase-producing Klebsiella pneumoniae isolate K6 after 16 to 20 hrs by broth microdilution method; type: functional; procedure, shortened: as §1
Klebsiella pneumoniae [16] = assay: Antibacterial activity against carbapenemase-producing Klebsiella pneumoniae isolate K7 after 16 to 20 hrs by broth microdilution method; type: functional; procedure, shortened: as §1
Klebsiella pneumoniae [17] = assay: Antibacterial activity against carbapenemase-producing Klebsiella pneumoniae isolate K8 after 16 to 20 hrs by broth microdilution method; type: functional; procedure, shortened: as §1
Klebsiella pneumoniae [18] = assay: Antibacterial activity against carbapenemase-producing Klebsiella pneumoniae isolate K9 after 16 to 20 hrs by broth microdilution method; type: functional; procedure, shortened: as §1
Enterobacteriaceae [19] = assay: Antibacterial activity against NDM-1-producing Enterobacteriaceae isolate N1 after 16 to 20 hrs by broth microdilution method; type: functional; procedure, shortened: as §1
Enterobacteriaceae [20] = assay: Antibacterial activity against NDM-1-producing Enterobacteriaceae isolate N2 after 16 to 20 hrs by broth microdilution method; type: functional; procedure, shortened: as §1
Enterobacteriaceae [21] = assay: Antibacterial activity against NDM-1-producing Enterobacteriaceae isolate N4 after 16 to 20 hrs by broth microdilution method; type: functional; procedure, shortened: as §1
Enterobacteriaceae [22] = assay: Antibacterial activity against NDM-1-producing Enterobacteriaceae isolate N5 after 16 to 20 hrs by broth microdilution method; type: functional; procedure, shortened: as §1
Enterobacteriaceae [23] = assay: Antibacterial activity against NDM-1-producing Enterobacteriaceae isolate N7 after 16 to 20 hrs by broth microdilution method; type: functional; procedure, shortened: as §1
Enterobacteriaceae [24] = assay: Antibacterial activity against NDM-1-producing Enterobacteriaceae isolate N8 after 16 to 20 hrs by broth microdilution method; type: functional; procedure, shortened: as §1
Enterobacteriaceae [25] = assay: Antibacterial activity against NDM-1-producing Enterobacteriaceae isolate N9 after 16 to 20 hrs by broth microdilution method; type: functional; procedure, shortened: as §1
Enterobacteriaceae [26] = assay: Antibacterial activity against NDM-1-producing Enterobacteriaceae isolate N10 after 16 to 20 hrs by broth microdilution method; type: functional; procedure, shortened: as §1
Staphylococcus aureus [27] = assay: Bactericidal activity against methicillin-resistant Staphylococcus aureus after 20 to 24 hrs by broth microdilution method; type: functional
Procedure, shortened: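 For MBC, 20 µL from wells of the broth microdilution MIC plate showing little or no turbidity was plated on agar and incubated 20-24 h at 37 °C. MBC was the lowest concentration giving no colonies.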

Staphylococcus aureus [28] = assay: Bactericidal activity against methicillin-resistant Staphylococcus aureus after 20 to 24 hrs in presence of 50% plasma by broth microdilution method; type: functional, organism-based
Procedure, shortened: (§3)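 MRSA at 10⁵ CFU/mL in 50% Mueller-Hinton broth plus 50% sheep serum, plasma or defibrinated whole blood. Serum and plasma were separated by centrifugation at 3,500 rpm for 10 min. Aqueous compound dilutions (512–4 µg/mL before mixing) were combined 1:3 with the suspension and incubated 20-24 h at 37 °C. Wells were plated on Mueller-Hinton agar for a further 20-24 h; MBC was taken as no colonies.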

Staphylococcus aureus [29] = assay: Bactericidal activity against methicillin-resistant Staphylococcus aureus after 20 to 24 hrs in presence of 50% blood by broth microdilution method; type: functional, organism-based; procedure, shortened: as §3
Staphylococcus aureus [30] = assay: Ratio of MBC for methicillin-resistant Staphylococcus aureus in presence of 50% serum to MBC for methicillin-resistant Staphylococcus aureus; type: functional; procedure, shortened: as §3
Staphylococcus aureus [31] = assay: Ratio of MBC for methicillin-resistant Staphylococcus aureus in presence of 50% plasma to MBC for methicillin-resistant Staphylococcus aureus; type: functional; procedure, shortened: as §3
Staphylococcus aureus [32] = assay: Induction of cytoplasmic membrane depolarization in Staphylococcus aureus ATCC 29213 at 20 ug/ml measured every 2 mins for 12 mins by diSC35 staining based fluorescence assay; type: functional, organism-based
Procedure, shortened: (§4)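 Mid-log cells (4–6 h) pelleted, washed and resuspended (~10^8 CFU/mL) in PBS for S. aureus, or in 5 mM HEPES, 5 mM glucose and 100 mM KCl (1:1:1) for E. coli. Preloaded with diSC35 (10 µM, 50 µL), 30 min for S. aureus and 40 min plus EDTA (200 µM, 50 µL) for E. coli. Baseline read 8 min (ex 622/em 670 nm), then compound added to 20 µg/mL final and read every 2 min for 12 min. Water control.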

Escherichia coli = assay: Induction of cytoplasmic membrane depolarization in Escherichia coli ATCC 25922 at 20 ug/ml measured every 2 mins for 12 mins by diSC35 staining based fluorescence assay; type: functional, organism-based; procedure, shortened: as §4
Staphylococcus aureus [33] = assay: Induction of inner membrane permeabilization in Staphylococcus aureus ATCC 29213 at 20 ug/ml measured every 2 mins for 12 mins by propidium iodide staining based fluorescence assay; type: functional, organism-based
Procedure, shortened: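 Mid-log cells (~10^8 CFU/mL) pre-incubated with propidium iodide (10 µM, 50 µL), 30 min for S. aureus and 40 min for E. coli. Fluorescence (ex 535/em 617 nm) read for 8 min, then compound added to 20 µg/mL final and monitored every 2 min for 12 min. Water-treated control.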

Structure (SMILES) | MIC (Enterococcus faecalis) [µg/mL] | MIC (Staphylococcus aureus [1]) [µg/mL] | MIC (Enterobacteriaceae [2]) [µg/mL] | MIC (Staphylococcus aureus [3]) [µg/mL] | MIC (Staphylococcus aureus [4]) [µg/mL] | MIC (Staphylococcus aureus [5]) [µg/mL] | MIC (Staphylococcus aureus [6]) [µg/mL] | MIC (Staphylococcus aureus [7]) [µg/mL] | MIC (Staphylococcus aureus [8]) [µg/mL] | MIC (Staphylococcus aureus [9]) [µg/mL] | MIC (Staphylococcus aureus [10]) [µg/mL] | MIC (Klebsiella pneumoniae [11]) [µg/mL] | MIC (Klebsiella pneumoniae [12]) [µg/mL] | MIC (Klebsiella pneumoniae [13]) [µg/mL] | MIC (Klebsiella pneumoniae [14]) [µg/mL] | MIC (Klebsiella pneumoniae [15]) [µg/mL] | MIC (Klebsiella pneumoniae [16]) [µg/mL] | MIC (Klebsiella pneumoniae [17]) [µg/mL] | MIC (Klebsiella pneumoniae [18]) [µg/mL] | MIC (Enterobacteriaceae [19]) [µg/mL] | other results
CCCCCCCCCCN(CCCCCCCCCC)C(=O)[C@@H](N)CCCN=C(N)N.Cl.Cl.Cl | 2 | 2 | 4 | 2 | 2 | 2 | 2 | 2 | 2 | 2 | 2 | 4 | 4 | 4 | 4 | 4 | 4 | 4 | 4 | 4 | MIC (Enterobacteriaceae [20]): 4 µg/mL; MIC (Enterobacteriaceae [21]): 4 µg/mL; MIC (Enterobacteriaceae [22]): 4 µg/mL; MIC (Enterobacteriaceae [23]): 4 µg/mL; MIC (Enterobacteriaceae [24]): 4 µg/mL; MIC (Enterobacteriaceae [25]): 8 µg/mL; MIC (Enterobacteriaceae [26]): 8 µg/mL; MBC (Staphylococcus aureus [27]): 4 to 8 µg/mL; Activity (Staphylococcus aureus [28]): Active; Activity (Staphylococcus aureus [29]): inactive; Ratio (Staphylococcus aureus [30]): 1 - 2; Ratio (Staphylococcus aureus [31]): 2 - 4; Activity (Staphylococcus aureus [32]): Active; Activity (Escherichia coli): Active; Activity (Staphylococcus aureus [33]): Active
CCCCCCCCCN(CCCCCCCCC)C(=O)[C@@H](N)CCCN=C(N)N.Cl.Cl.Cl | 2 | 2 | 4 | 2 | 1 | 1 | 2 | 2 | 2 | 2 | 2 | 4 | 4 | 2 | 4 | 4 | 4 | 4 | 4 | 4 | MIC (Enterobacteriaceae [20]): 4 µg/mL; MIC (Enterobacteriaceae [21]): 4 µg/mL; MIC (Enterobacteriaceae [22]): 4 µg/mL; MIC (Enterobacteriaceae [23]): 2 µg/mL; MIC (Enterobacteriaceae [24]): 2 µg/mL; MIC (Enterobacteriaceae [25]): 4 µg/mL; MIC (Enterobacteriaceae [26]): 4 µg/mL; MBC (Staphylococcus aureus [27]): 4 to 8 µg/mL; Activity (Staphylococcus aureus [28]): Active; Activity (Staphylococcus aureus [29]): inactive; Ratio (Staphylococcus aureus [30]): 1 - 2; Ratio (Staphylococcus aureus [31]): 2 - 4; Activity (Staphylococcus aureus [32]): Active; Activity (Escherichia coli): Active; Activity (Staphylococcus aureus [33]): Active
CCCCCCCCCN(CCCCCCCCC)C(=O)[C@@H](N)CCCCN.Cl.Cl | 1 | 0.5 | 2 | 1 | 1 | 2 | 1 | 1 | 1 | 1 | 0.5 | 2 | 2 | 2 | 2 | 2 | 2 | 2 | 2 | 2 | MIC (Enterobacteriaceae [20]): 2 µg/mL; MIC (Enterobacteriaceae [21]): 2 µg/mL; MIC (Enterobacteriaceae [22]): 2 µg/mL; MIC (Enterobacteriaceae [23]): 2 µg/mL; MIC (Enterobacteriaceae [24]): 2 µg/mL; MIC (Enterobacteriaceae [25]): 4 µg/mL; MIC (Enterobacteriaceae [26]): 4 µg/mL; MBC (Staphylococcus aureus [27]): 4 to 8 µg/mL; Activity (Staphylococcus aureus [28]): Active; Activity (Staphylococcus aureus [29]): inactive; Ratio (Staphylococcus aureus [30]): 1 - 2; Ratio (Staphylococcus aureus [31]): 2 - 4; Activity (Staphylococcus aureus [32]): Active; Activity (Escherichia coli): Active; Activity (Staphylococcus aureus [33]): Active
